Our source for the GI50, LC50 and CC50 values is ChEMBL document CHEMBL1140308, “A new synthetic agent with potent but selective cytotoxic activity against cancer” (2005).

Type in all cases: functional
For assay [1], the system named is HL-60. Kind of assay: Concentration required to inhibit the growth of human leukemia cancer HL-60 cell line by 50% after 120 hours; determined by MTT assay. The settings on record: HL-60, 120 h. In outline:
(§1)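 Cells (A549, HCT-116, SK-MEL-2 in DMEM; HL-60, MCF-7 in RPMI 1640; 10% FBS) seeded at 1000-1500/well, six wells per concentration, and precultured 1 day. Added 2 µM working solution and 10-fold serial dilutions, or vehicle. MTT read at 544 nm after 120 h at 37 °C, with T0 reference plates. GI50 is 50% of control growth; ≥3 independent runs.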

Assay [2] relates to MCF7. Kind of assay: Concentration required to inhibit the growth of human breast cancer MCF-7 cell line by 50% after 120 hours; determined by MTT assay. To be noted: MCF7, 120 h. In outline: as §1
Assay [3] has as its system SK-MEL-2. Kind of assay: Concentration required to inhibit the growth of human malenoma cancer SK-MEL-2 cell line by 50% after 120 hours; determined by MTT assay. To be noted: SK-MEL-2, 120 h. A digest of the protocol: as §1
The test system of assay [4] is A549. Description: Concentration required to inhibit human […] lung cancer A549 cell growth by 50% after 120 hours; determined by MTT assay. The settings on record: A549, 120 h. A digest of the protocol:
as §1
In general terms: Formazan colour is commonly taken as a measure of viable cells.

The test system of assay [5] is HCT-116. Kind of assay: Concentration required to inhibit the growth of human colon cancer HCT116 cell line by 50% to initial after 120 hours; determined using MTT assay. To be noted: HCT-116, 120 h.
In assay [6] the test system is HCT-116. Kind of assay: Concentration required to cause lethality in human colon cancer HCT116 cell line by 50% after 120 hours; determined by MTT assay. To be noted: HCT-116, 120 h. A digest of the protocol:
(§2)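 Cells (DMEM for HCT-116, SK-MEL-2, A549; RPMI 1640 for HL-60, MCF-7; 10% FBS) were seeded at 1000-1500 per well and precultured 1 day. Methanesulfonate-salt drug was added as 10-fold serial dilutions from a 2 μM working solution, six wells per concentration. MTT absorbance was read at 544 nm after 120 h at 37 °C against T0 plates. LC50 is 50% reduction of initial cell number; values are the mean of ≥3 independent determinations.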

For assay [7], the system named is HL-60. Kind of assay: Concentration required to cause lethality in human leukemia cancer HL-60 cell line by 50% after 120 hours; determined by MTT assay. The settings on record: HL-60, 120 h. In outline:
as §2

Assay [8] has as its system SK-MEL-2. Description: Concentration required to cause lethality in human malenoma cancer SK-MEL-2 cell line by 50% after 120 hrs; determined by MTT assay. To be noted: SK-MEL-2, 120 h. In outline:
as §2

Assay [9] deals with A549. Kind of assay: Concentration required to cause lethality in human […] lung cancer A549 cell line by 50% after 120 hours; determined by MTT assay. To be noted: A549, 120 h. A digest of the protocol: as §2
In assay [10] the test system is MCF7. Kind of assay: Concentration required to cause lethality in human breast cancer MCF-7 cell line by 50% after 120 hours; determined by MTT assay. The settings on record: MCF7, 120 h. A digest of the protocol:
as §2

For assay [11], the system named is A549. Kind of assay: Concentration required for inhibition of human […] lung cancer A549 cell growth by 50%, after 120 hours; determined by MTT assay. The settings on record: A549, 120 h. In outline:
as §1

The GI50 is the concentration giving 50% growth inhibition. A lower GI50 goes with greater sensitivity of the cells. What is called LC50 is the concentration lethal to half of the exposed cells or organisms. Read a low LC50 as a more lethal substance. Regarding `COc1ccc2nc3cc(Cl)ccc3c(NCCCN3CCN(CCCNc4ccc5ncn6c7ccccc7c(=O)c4c56)CC3)c2c1`, the GI50 in assay [1] came out at 0.4 µM; in [2] it was 0.4 µM; in [3] it was 0.3 µM; in assay [4], 0.008 µM; in assay [5], 0.0038 µM. The 50% lethal concentration (LC50) in [6], in assay [7], in assay [8], in [9] and in assay [10] was over 1 µM in each case.
Take `CN(CCCNc1ccc2ncn3c4ccccc4c(=O)c1c23)CCCN1C(=O)c2cccc3cc([N+](=O)[O-])cc(c23)C1=O`: the GI50 is 0.12 µM in assay [1]; 0.05 µM in [2]; 0.15 µM in [3]; 0.025 µM in assay [4]; 0.008 µM in assay [5]. Moreover, the LC50 is 0.22 µM in [6]; 0.5 µM in assay [7]; over 1 µM in assay [8]; 0.5 µM in [9]; over 1 µM in assay [10].
Consider `Nc1cc2c3c(cccc3c1)C(=O)N(CCCN1CCN(CCCNc3ccc4ncn5c6ccccc6c(=O)c3c45)CC1)C2=O`, for which the GI50 in assay [1] came to 0.005 µM; in assay [2] it was 0.032 µM; in assay [3], 0.015 µM; in assay [11] it was 0.0025 µM; in assay [5], 0.0022 µM. In addition, the LC50 in assay [6] was 0.08 µM; in [7], 0.45 µM; in assay [8], 0.75 µM; in assay [9] it was 0.1 µM; in assay [10] it was over 1 µM.
For `O=C1c2cccc3cc([N+](=O)[O-])cc(c23)C(=O)N1CCCN1CCN(CCCNc2ccc3ncn4c5ccccc5c(=O)c2c34)CC1`, the GI50 in [1] came out at 0.0035 µM; in assay [2], 0.0032 µM; in assay [3] it was 0.004 µM; in assay [4] it was 0.0006 µM; in assay [5], 0.0005 µM. The LC50 in [6] was 0.032 µM; in assay [7], 0.033 µM; in assay [8] it was 0.06 µM; in assay [9], 0.035 µM; in assay [10], over 1 µM.
For `CN(C)CCN1C(=O)c2cccc3cc([N+](=O)[O-])cc(c23)C1=O` [MITONAFIDE], the GI50 in assay [1] came out at 0.045 µM; in assay [2], 0.245 µM; in assay [3], 0.15 µM; in assay [4], 0.065 µM; in assay [5], 0.25 µM. For the same compound, in [7] (read-out: LC50 (the source's name)), the CC50 turned out to be 0.4 µM.
